Data set [1] concerns the target Tyrosine-protein kinase ITK/TSK (Homo sapiens) (UniProt Q08881). Kind of data set: Inhibition of recombinant human N-terminal His6-tagged ITK (352 to 617 residues) expressed in baculovirus infected Sf21 insect cells at 100 nM using poly (Glu, Tyr)4:1 as substrate measured after 1 hr by ELISA relative to control. In short, it runs like this: (§1)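 ELISA kinase assay: recombinant kinase added to wells precoated with poly(Glu,Tyr)4:1 and incubated with compound in reaction buffer containing 5 μM ATP, 37 °C for 1 h; wells then washed before antibody detection.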
In general terms: An ELISA detects its analyte on a solid surface through an enzyme-linked reagent.

Data set [2] concerns the target Platelet-derived growth factor receptor alpha (Homo sapiens) (UniProt P16234). Kind of data set: Inhibition of recombinant human N-terminal His6-tagged PDGFRalpha (550 to end residues) expressed in baculovirus infected Sf21 insect cells at 10 nM using poly (Glu, Tyr)4:1 as substrate measured after 1 hr by ELISA relative to control. The method, boiled down:
as §1

The target in data set [3] is Proto-oncogene tyrosine-protein kinase receptor Ret (Homo sapiens) (UniProt P07949). Kind of data set: Inhibition of recombinant human N-terminal GST-tagged RET (658 to end residues) expressed in baculovirus infected Sf21 insect cells at 1000 nM using poly (Glu, Tyr)4:1 as substrate measured after 1 hr by ELISA relative to control. In short, it runs like this: (§2)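 Recombinant kinase was incubated with compound in reaction buffer containing 5 μM ATP, in wells precoated with poly(Glu,Tyr) 4:1, for 1 h at 37 °C. Phosphorylation was detected by ELISA.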

Data set [4] has the same target. Kind of data set: Inhibition of recombinant human N-terminal GST-tagged RET (658 to end residues) expressed in baculovirus infected Sf21 insect cells at 10 nM using poly (Glu, Tyr)4:1 as substrate measured after 1 hr by ELISA relative to control. The method, boiled down:
as §2

A short description of data set [5]: Cytotoxicity against mouse RAW264.7 cells assessed as reduction in cell viability measured after 24 hrs by CCK8 assay. In kind it is cell-based. The method, boiled down: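 RAW264.7 cells were seeded in triplicate in DMEM and exposed to compound for 24 h. CCK-8 was added, incubated 1 h, and absorbance read at 450 nm with 570 nm reference. CC50 from log(inhibitor) versus normalized response nonlinear fit.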
(Tetrazolium dyes change colour on reduction, which living cells bring about.)

Data set [6] in a line: Tmax in Sprague-Dawley rat at 5 mg/kg, po administered via gavage by LC-MS/MS analysis. Type of data set: ADME, organism-based. To be noted: in vivo. The method, boiled down:
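Male SD rats (200 ± 20 g), fasted 12 h, n = 3; oral gavage 5 mg/kg in DMSO/HPMC (5/95). Femoral vein blood at 15–1440 min; plasma precipitated with methanol plus internal standard, LC–MS/MS; noncompartmental analysis, Tmax observed directly, MRT = AUMC/AUC.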

The target of data set [7] is Platelet-derived growth factor receptor alpha (Homo sapiens) (UniProt P16234). The experiment in a line: Inhibition of recombinant human N-terminal His6-tagged PDGFRalpha (550 to end residues) expressed in baculovirus infected Sf21 insect cells at 100 nM using poly (Glu, Tyr)4:1 as substrate measured after 1 hr by ELISA relative to control. The method, boiled down: as §1

The target of data set [8] is Tyrosine-protein kinase ITK/TSK (Homo sapiens) (UniProt Q08881). Kind of data set: Inhibition of recombinant human N-terminal His6-tagged ITK (352 to 617 residues) expressed in baculovirus infected Sf21 insect cells at 1000 nM using poly (Glu, Tyr)4:1 as substrate measured after 1 hr by ELISA relative to control. The method, boiled down: as §1
Data set [9] has as its target Vascular endothelial growth factor receptor 1 (Homo sapiens) (UniProt P17948). Kind of data set: Inhibition of recombinant human VEGFR1 expressed in Spodoptera frugiperda insect cells at 10 nM using poly (Glu, Tyr)4:1 as substrate measured after 1 hr by ELISA relative to control. In short, it runs like this:
as §1

Data set [10] has as its target T1, c-KIT (Homo sapiens, UniProt P10721). The experiment in a line: Inhibition of recombinant human N-terminal GST-tagged c-KIT (544 to end residues) expressed in baculovirus infected Sf21 insect cells at 10 nM using poly (Glu, Tyr)4:1 as substrate measured after 1 hr by ELISA relative to control. To be noted: probe poly (Glu, Tyr)4:1. In short, it runs like this:
as §2

For data set [11], the target named is T1, c-KIT. Kind of data set: Inhibition of recombinant human N-terminal GST-tagged c-KIT (544 to end residues) expressed in baculovirus infected Sf21 insect cells at 100 nM using poly (Glu, Tyr)4:1 as substrate measured after 1 hr by ELISA relative to control. To be noted: probe poly (Glu, Tyr)4:1. The method, boiled down:
as §2

The nature of data set [12]: Elimination half life in Sprague-Dawley rat at 5 mg/kg, po administered via gavage by LC-MS/MS analysis. In kind it is ADME, organism-based. To be noted: in vivo, read-out: beta t1/2 (converted). The method, boiled down: (§3)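 Male SD rats (200 ± 20 g) were fasted 12 h with free access to water, n = 3 per group. One group received 2 mg/kg iv in DMSO/EtOH/PEG300/saline (5/5/40/50). The other received 5 mg/kg by oral gavage in DMSO/HPMC (5/95). Femoral-vein plasma was taken at 15–1440 min, methanol-precipitated with internal standard, and measured by LC–MS/MS. Noncompartmental analysis; AUC by trapezoidal method.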

In data set [13] the target is Proto-oncogene tyrosine-protein kinase Src (Homo sapiens) (UniProt P12931). The experiment in a line: Inhibition of recombinant human full-length N-terminal His6-tagged Src expressed in Sf21 insect cells at 10 nM using poly (Glu, Tyr)4:1 as substrate measured after 1 hr by ELISA relative to control. The method, boiled down: as §1
Data set [14] in a line: AUC (0 to t) in Sprague-Dawley rat at 5 mg/kg, po administered via gavage by LC-MS/MS analysis. Type of data set: ADME, organism-based. The settings on record: in vivo. In short, it runs like this: as §3
Data set [15] addresses Fibroblast growth factor receptor 3 (Homo sapiens, UniProt P22607). Kind of data set: Inhibition of recombinant human N-terminal His6-tagged FGFR3 (447 to 761 residues) expressed in baculovirus infected Sf21 insect cells at 100 nM using poly (Glu, Tyr)4:1 as substrate measured after 1 hr by ELISA relative to control. In short, it runs like this: as §2
The target in data set [16] is Fibroblast growth factor receptor 4 (Homo sapiens, UniProt P22455). The experiment in a line: Inhibition of recombinant human N-terminal His6-tagged FGFR4 (442 to 755 residues) expressed in baculovirus infected Sf21 insect cells at 100 nM using poly (Glu, Tyr)4:1 as substrate measured after 1 hr by ELISA relative to control. The method, boiled down:
as §2

Data set [17] has as its target Insulin receptor (Homo sapiens) (UniProt P06213). Kind of data set: Inhibition of recombinant human N-terminal His6-tagged IR (1005 to 1310 residues) expressed in baculovirus infected Sf21 insect cells at 1000 nM using poly (Glu, Tyr)4:1 as substrate measured after 1 hr by ELISA relative to control. In short, it runs like this: as §1
Data set [18] in a line: Elimination half life in Sprague-Dawley rat at 2 mg/kg, iv administered […] by LC-MS/MS analysis. Type of data set: ADME, organism-based. The settings on record: in vivo, read-out: beta t1/2 (converted). The method, boiled down: as §3
Data set [19] has as its target Vascular endothelial growth factor receptor 3 (Homo sapiens) (UniProt P35916). Kind of data set: Inhibition of recombinant VEGFR3 (unknown origin) at 100 nM using poly (Glu, Tyr)4:1 as substrate measured after 1 hr by ELISA relative to control. The method, boiled down: as §2
For data set [20], the target named is Tyrosine-protein kinase ABL1 (Homo sapiens) (UniProt P00519). Kind of data set: Inhibition of recombinant human N-terminal His6-tagged Abl (27 to end residues) expressed in baculovirus infected Sf21 insect cells at 1000 nM using poly (Glu, Tyr)4:1 as substrate measured after 1 hr by ELISA relative to control. The method, boiled down: as §2

Tyrosine-protein kinase ITK/TSK (Homo sapiens), sequence (Q08881 whole entry, the tested form may be a part): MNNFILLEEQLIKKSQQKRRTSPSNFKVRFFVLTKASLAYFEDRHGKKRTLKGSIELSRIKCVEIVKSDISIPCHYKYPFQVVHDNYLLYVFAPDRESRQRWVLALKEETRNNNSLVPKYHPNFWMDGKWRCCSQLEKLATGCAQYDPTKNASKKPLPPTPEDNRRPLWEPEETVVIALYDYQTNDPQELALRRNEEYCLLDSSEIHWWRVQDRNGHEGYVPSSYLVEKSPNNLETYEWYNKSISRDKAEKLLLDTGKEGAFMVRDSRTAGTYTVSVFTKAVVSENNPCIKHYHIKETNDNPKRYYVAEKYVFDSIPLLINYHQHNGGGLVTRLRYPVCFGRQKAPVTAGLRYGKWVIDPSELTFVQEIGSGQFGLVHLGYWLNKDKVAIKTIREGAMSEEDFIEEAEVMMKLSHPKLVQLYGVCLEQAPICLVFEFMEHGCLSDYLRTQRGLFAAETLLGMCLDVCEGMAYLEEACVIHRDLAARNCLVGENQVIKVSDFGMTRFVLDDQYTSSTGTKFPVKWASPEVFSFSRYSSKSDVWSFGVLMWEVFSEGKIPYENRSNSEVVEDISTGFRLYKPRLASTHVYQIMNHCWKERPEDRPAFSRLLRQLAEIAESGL
Platelet-derived growth factor receptor alpha (Homo sapiens), sequence (P16234 whole entry): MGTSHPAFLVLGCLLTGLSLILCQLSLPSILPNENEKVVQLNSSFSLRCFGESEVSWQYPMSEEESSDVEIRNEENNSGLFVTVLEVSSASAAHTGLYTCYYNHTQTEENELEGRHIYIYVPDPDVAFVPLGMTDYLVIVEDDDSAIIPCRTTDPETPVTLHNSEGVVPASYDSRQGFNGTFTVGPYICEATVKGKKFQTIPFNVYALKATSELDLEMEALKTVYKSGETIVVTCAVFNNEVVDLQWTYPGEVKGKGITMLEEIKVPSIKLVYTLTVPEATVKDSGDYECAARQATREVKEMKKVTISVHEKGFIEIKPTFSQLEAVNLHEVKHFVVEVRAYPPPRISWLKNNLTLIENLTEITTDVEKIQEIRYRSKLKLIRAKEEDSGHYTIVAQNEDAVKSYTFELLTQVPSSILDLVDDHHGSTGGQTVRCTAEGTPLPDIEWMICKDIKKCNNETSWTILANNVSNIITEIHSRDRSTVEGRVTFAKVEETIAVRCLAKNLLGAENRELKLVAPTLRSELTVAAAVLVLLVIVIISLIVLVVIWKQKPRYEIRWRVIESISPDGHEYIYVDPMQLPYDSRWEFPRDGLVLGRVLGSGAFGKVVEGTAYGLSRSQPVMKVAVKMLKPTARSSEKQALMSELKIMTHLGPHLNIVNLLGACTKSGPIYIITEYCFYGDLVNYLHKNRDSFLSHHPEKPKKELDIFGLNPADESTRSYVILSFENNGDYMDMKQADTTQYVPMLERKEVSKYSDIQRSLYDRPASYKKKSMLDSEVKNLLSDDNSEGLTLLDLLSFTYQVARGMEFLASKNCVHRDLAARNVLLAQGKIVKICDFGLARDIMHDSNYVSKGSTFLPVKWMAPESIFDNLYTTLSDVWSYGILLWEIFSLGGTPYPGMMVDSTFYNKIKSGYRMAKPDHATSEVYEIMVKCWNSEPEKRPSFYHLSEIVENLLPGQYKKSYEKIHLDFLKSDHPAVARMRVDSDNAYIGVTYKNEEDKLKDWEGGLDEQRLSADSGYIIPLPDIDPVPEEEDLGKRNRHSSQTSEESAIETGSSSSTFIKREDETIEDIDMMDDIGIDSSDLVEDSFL
T1 sequence (P10721 whole entry): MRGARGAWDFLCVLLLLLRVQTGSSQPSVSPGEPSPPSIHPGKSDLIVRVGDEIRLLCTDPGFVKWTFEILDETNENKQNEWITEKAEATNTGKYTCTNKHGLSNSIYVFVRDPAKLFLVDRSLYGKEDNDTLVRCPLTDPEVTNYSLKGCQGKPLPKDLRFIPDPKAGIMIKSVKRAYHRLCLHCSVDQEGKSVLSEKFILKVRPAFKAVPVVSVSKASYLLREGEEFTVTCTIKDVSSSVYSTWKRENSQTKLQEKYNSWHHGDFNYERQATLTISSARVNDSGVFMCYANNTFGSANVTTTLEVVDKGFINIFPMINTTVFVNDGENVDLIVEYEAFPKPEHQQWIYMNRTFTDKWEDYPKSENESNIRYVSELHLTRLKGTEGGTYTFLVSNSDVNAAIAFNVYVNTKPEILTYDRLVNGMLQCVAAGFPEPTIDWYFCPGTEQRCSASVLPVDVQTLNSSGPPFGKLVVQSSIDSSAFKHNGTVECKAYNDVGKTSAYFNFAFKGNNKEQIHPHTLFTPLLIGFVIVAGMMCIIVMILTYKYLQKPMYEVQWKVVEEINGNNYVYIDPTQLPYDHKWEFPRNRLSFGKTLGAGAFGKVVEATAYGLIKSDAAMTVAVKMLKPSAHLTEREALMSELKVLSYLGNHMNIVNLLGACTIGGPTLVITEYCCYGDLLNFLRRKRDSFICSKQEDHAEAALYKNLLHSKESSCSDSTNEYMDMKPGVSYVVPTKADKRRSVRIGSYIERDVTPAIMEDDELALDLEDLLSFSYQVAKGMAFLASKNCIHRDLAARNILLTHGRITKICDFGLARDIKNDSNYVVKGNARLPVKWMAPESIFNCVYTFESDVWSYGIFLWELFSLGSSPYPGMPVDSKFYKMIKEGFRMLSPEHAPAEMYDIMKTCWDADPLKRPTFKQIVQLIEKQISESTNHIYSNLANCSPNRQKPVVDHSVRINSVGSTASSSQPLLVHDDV
Proto-oncogene tyrosine-protein kinase receptor Ret (Homo sapiens), sequence (P07949 whole entry): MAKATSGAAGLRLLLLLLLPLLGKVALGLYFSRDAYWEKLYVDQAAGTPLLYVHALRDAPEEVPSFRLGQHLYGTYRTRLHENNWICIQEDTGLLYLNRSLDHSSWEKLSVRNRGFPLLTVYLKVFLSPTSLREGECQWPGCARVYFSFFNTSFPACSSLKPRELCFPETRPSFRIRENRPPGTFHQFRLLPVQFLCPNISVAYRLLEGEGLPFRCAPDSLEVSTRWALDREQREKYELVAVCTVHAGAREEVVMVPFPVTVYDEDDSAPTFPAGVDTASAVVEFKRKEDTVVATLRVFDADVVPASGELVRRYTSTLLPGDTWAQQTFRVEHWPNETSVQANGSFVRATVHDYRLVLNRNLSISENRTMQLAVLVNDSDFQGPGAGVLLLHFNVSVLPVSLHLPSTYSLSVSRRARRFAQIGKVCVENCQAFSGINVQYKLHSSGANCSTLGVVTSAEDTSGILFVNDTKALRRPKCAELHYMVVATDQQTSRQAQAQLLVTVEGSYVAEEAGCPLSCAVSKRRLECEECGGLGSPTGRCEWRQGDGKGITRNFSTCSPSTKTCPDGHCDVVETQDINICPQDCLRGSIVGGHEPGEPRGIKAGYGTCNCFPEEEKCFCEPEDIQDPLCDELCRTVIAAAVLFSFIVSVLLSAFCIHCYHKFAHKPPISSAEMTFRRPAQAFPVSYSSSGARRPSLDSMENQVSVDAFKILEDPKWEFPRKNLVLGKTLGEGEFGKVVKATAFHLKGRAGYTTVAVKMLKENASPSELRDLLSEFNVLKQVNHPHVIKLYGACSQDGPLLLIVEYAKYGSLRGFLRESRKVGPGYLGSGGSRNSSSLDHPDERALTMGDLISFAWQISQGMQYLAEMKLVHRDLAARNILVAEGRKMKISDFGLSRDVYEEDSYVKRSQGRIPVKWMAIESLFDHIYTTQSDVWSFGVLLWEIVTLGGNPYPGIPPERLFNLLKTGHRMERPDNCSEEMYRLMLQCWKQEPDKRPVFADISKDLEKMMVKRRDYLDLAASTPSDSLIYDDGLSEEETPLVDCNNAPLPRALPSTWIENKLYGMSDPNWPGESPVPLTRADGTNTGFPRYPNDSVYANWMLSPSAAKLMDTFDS
Fibroblast growth factor receptor 4, sequence (P22455 22-802 limits assumed): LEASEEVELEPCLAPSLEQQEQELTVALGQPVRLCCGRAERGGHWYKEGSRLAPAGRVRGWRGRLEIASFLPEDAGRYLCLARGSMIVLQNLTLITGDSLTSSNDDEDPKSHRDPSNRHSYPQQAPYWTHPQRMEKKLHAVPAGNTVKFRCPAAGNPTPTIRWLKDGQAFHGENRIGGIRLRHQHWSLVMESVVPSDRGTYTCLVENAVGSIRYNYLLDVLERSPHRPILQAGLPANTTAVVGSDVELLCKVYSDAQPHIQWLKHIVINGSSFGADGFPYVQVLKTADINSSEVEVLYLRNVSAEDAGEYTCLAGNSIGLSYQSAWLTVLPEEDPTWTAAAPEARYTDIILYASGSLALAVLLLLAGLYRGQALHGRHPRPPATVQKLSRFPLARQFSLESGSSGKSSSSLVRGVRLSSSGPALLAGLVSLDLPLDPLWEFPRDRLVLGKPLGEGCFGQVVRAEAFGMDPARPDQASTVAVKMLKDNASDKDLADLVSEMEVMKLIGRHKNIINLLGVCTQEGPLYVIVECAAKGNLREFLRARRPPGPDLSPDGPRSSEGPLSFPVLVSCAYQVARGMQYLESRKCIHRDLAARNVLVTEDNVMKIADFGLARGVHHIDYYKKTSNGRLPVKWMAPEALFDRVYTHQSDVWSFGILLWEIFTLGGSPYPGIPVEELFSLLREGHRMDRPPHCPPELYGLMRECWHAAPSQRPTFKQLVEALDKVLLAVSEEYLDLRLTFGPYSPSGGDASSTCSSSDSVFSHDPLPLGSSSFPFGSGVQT

In general, inhibition refers to the drop in the measured response relative to a control, in per cent. By CC50 is commonly meant the concentration that lowers cell viability or growth by half. Usually Tmax stands for the time at which the peak concentration occurs. As a reminder, the AUC(0-t) is exposure summed from dosing to a finite time, without extrapolation to infinity. A high value points to more exposure. Turning to `Cc1ccc(C(=O)Nc2ccc(Cl)cc2)cc1C#Cc1cc(-c2cnn(C)c2)cnc1N`, the inhibition in data set [1] was 4.2%; in data set [2], 54.6%; in [3], 96.6%; in [4] it was 42.7%; in [7], 83.9%; in data set [8] it was 7.4%. Further, the inhibition in [9] was 36.2%; in data set [13] it was 1.5%; in data set [15] it was 0%; in data set [16], 0%; in data set [17], 0%; in data set [19], 69.4%. Further, the inhibition in data set [20] was 98.3%. In addition, the CC50 at 24 h in [5] was 66 µM. The Tmax in data set [6] was 4 h. The inhibition at 1 h, 0.01 µM at c-KIT [10] was determined as 70.4%. At c-KIT [11], the inhibition at 1 h, 0.1 µM worked out at 100%. The half-life in data set [12] was 2.21 h; in [18] it was 3.33 h. In [14], the AUC(0-t) worked out at 634 ng·h/mL.
